pIC50: −log10 of the molar value. Some results are limits rather than exact numbers.

As usually defined, the pIC50 is the IC50 on a negative log10 scale, so that one unit is a factor of ten. Usually inhibition in vivo stands for the change of the read-out against control, counted positive when it falls. Usually AUC stands for concentration integrated over time.

Data set [1] is described as follows: Inhibition of gamma secretase-mediated Abeta40 production.
Data set [2] deals with Mus musculus. In words: Inhibition of Abeta40 production in CRND8 mouse plasma at 30 mg/kg, po after 3 hrs. It is filed as functional. Put shortly: (§1)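 CRND8 transgenic mice were given a single oral dose of 30 mg/kg. Abeta40 was measured in plasma and brain cortex at 3 h, or at 6 h, after dosing. Results are expressed as percent inhibition of Abeta40.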
The subject of data set [3] is Mus musculus. Put plainly: Gastrointestinal toxicity in CRND8 mouse at 30 mg/kg, po after 3 hrs. Format: organism-based. Set-up: dose 30 mg/kg, route oral. Particulars: in vivo.
In another data set the target is Cytochrome P450 3A4 (Homo sapiens, UniProt P08684). In words: Inhibition of CYP3A4 preincubated for 30 mins. Format: ADME.
Sequence of Cytochrome P450 3A4 (P08684 whole entry): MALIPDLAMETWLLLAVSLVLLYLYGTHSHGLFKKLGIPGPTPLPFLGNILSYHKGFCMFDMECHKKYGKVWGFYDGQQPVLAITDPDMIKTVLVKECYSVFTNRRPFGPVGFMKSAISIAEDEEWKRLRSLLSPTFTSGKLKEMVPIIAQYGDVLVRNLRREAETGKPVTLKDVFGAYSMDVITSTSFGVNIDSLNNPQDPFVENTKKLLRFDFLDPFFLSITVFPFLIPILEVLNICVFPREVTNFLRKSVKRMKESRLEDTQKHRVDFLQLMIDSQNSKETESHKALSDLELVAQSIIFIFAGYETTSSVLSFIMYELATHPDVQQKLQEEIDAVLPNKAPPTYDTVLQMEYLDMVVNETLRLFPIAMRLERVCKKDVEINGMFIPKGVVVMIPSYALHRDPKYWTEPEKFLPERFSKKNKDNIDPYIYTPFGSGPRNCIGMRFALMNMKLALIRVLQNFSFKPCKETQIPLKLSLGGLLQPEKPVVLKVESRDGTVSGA
A short description of data set [4]: Inhibition of gamma secretase-mediated Abeta42 production by cell based assay. Put shortly: (§2)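 Cell-based assay measuring secreted Abeta40 and Abeta42. IC50 values are the means of two experiments.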
Data set [5] relates to Mus musculus. In words: Inhibition of Abeta40 production in CRND8 mouse brain cortex at 30 mg/kg, po after 3 hrs. It is filed as functional. In short, it runs like this: as §1
Data set [6] in a line: AUC in CRND8 mouse. Format: ADME, organism-based. More on the design: concentration or dose not given beside the values. Particulars: plasma.
Data set [7] can be described thus: Inhibition of gamma secretase-mediated Abeta40 production by cell based assay. In short, it runs like this:
as §2

In data set [8] the test system is Mus musculus. Put plainly: Inhibition of Abeta40 production in CRND8 mouse plasma at 30 mg/kg, po after 6 hrs. It is filed as functional. In short, it runs like this: as §1
Data set [9] has as its system Mus musculus. Put plainly: Inhibition of Abeta40 production in CRND8 mouse brain cortex at 30 mg/kg, po after 6 hrs. It is filed as functional. In short, it runs like this: as §1

As for `NC1CCC2(S(=O)(=O)c3ccc(Cl)cc3)c3c(F)ccc(F)c3OCC2C1` (racemic), in data set [1], the negative logarithm of the IC50 (pIC50) is 5.77.

Compound `CCC1(S(=O)(=O)c2ccc(Cl)cc2)CC(CO)Oc2c(F)ccc(F)c21` (mixture of isomers) gave a pIC50 in data set [1] of 6.21.

Compound `CC1(S(=O)(=O)c2ccc(Cl)cc2)CCOc2c(F)ccc(F)c21` (racemic) had a negative logarithm of the IC50 (pIC50) in data set [1] of 6.09.

With `O=S(=O)(N[C@@H]1CC[C@@]2(S(=O)(=O)c3ccc(Cl)cc3)c3c(F)ccc(F)c3OC[C@H]2C1)C(F)(F)F`, the inhibition in vivo at 30 mg/kg in the data set with Mus musculus [2] is 90%; in the data set on Mus musculus [5], 42%. Moreover, in the data set on Mus musculus [3], the Activity result was “Non-toxic”. Also, the negative-log IC50 (pIC50) is less than 4.52 against Cytochrome P450 3A4, 7.34 in data set [4], 7.57 in data set [1] and 6.97 in data set [7]. In data set [6], this compound displayed an exposure (AUC) of 5050 ng·h/mL.

For `CC(=O)NC1CCC2(S(=O)(=O)c3ccc(Cl)cc3)c3c(F)ccc(F)c3OCC2C1` (racemic), the values for the negative-log IC50 (pIC50) in data set [4], in data set [1] and in [7] were 6.97, 6.97 and 6.84, respectively. Moreover, the AUC in data set [6] amounted to 1720 ng·h/mL.

`O=S(=O)(c1ccc(Cl)cc1)[C@H]1c2c(F)ccc(F)c2OC[C@@H]1CO` (relative stereo) gave a pIC50 in [1] of 6.29.

On to `O=S(=O)(N[C@@H]1CC[C@@]2(S(=O)(=O)c3ccc(Cl)cc3)c3c(F)ccc(F)c3OC[C@H]2C1)c1ccccn1`, for which the inhibition in vivo at 30 mg/kg with Mus musculus [2] was found to be 19%. Also, the pIC50 was 7.59 in data set [4], 8.12 in data set [1] and 7.17 in [7].

On to `O=S(=O)(c1ccc(Cl)cc1)C1CCOc2c(F)ccc(F)c21` (racemic), for which, in data set [1], the pIC50 is 5.80.

On to `O=S(=O)(N[C@@H]1CC[C@@]2(S(=O)(=O)c3ccc(Cl)cc3)c3c(F)ccc(F)c3OC[C@H]2C1)C1CC1`, for which the values for the inhibition in vivo at 30 mg/kg in the data set with Mus musculus [8] and in the data set with Mus musculus [9] were 80% and 58%, respectively. Also, the pIC50 is less than 4.52 against Cytochrome P450 3A4, 8.37 in [4], 8.08 in data set [1] and 8.03 in [7]. In addition, the exposure (AUC) in [6] was determined as 1910 ng·h/mL.

In data set [1], `CC[C@@H]1C[C@](CC)(S(=O)(=O)c2ccc(Cl)cc2)c2c(F)ccc(F)c2O1` (relative stereo) had a negative-log IC50 (pIC50) of 6.08.

`O=C1CCC2(S(=O)(=O)c3ccc(Cl)cc3)c3c(F)ccc(F)c3OCC2C1` (racemic): in the data set on Mus musculus [2], the inhibition in vivo at 30 mg/kg was determined as 19%. Also, the pIC50 at Cytochrome P450 3A4 is 5.92; in [4], 7.92; in data set [1], 7.89; in data set [7], 7.77. In addition, the area under the curve (AUC) in data set [6] is 60 ng·h/mL.

Compound `C[C@H]1COc2c(F)ccc(F)c2[C@@H]1S(=O)(=O)c1ccc(Cl)cc1` (relative stereo) had a negative-log IC50 (pIC50) in data set [1] of 7.19.

The compound `C[C@@H]1C[C@](C)(S(=O)(=O)c2ccc(Cl)cc2)c2c(F)ccc(F)c2O1` (relative stereo) showed a pIC50 in data set [1] of 5.92.

Take `C[C@H]1COc2c(F)ccc(F)c2[C@@]1(C)S(=O)(=O)c1ccc(Cl)cc1` (relative stereo): in data set [1], the negative logarithm of the IC50 (pIC50) was 6.96.

In data set [1], `CCC1(S(=O)(=O)c2ccc(Cl)cc2)CCOc2c(F)ccc(F)c21` (racemic) had a pIC50 of 7.14.

`O=S(=O)(c1ccc(Cl)cc1)C12CCC(O)CC1COc1c(F)ccc(F)c12` (racemic): the inhibition in vivo at 30 mg/kg with Mus musculus [2] came out at 44%; with Mus musculus [5], 55%. Also, the pIC50 in data set [4] was 7.74; in [1] it was 7.55; in data set [7], 7.60. This compound gave an AUC in [6] of 164 ng·h/mL.

With `COC[C@H]1COc2c(F)ccc(F)c2[C@@]1(C)S(=O)(=O)c1ccc(Cl)cc1` (relative stereo), the negative-log IC50 (pIC50) in data set [1] was 6.57.
